# Assay results as given in ChEMBL document CHEMBL1123768, “Synthesis and characterization of all four isomers of the muscarinic agonist 2'-methylspiro[1-azabicyclo[2.2.2]octane-3,4'-[1,3]dioxolane]” (J Med Chem, 1987).
# Species on record: Cavia porcellus
# Assay: Functional efficacy compared to 1 uM muscarine and the maximum response to carbachol in guinea pig ileum
# Conditions: not given
# Summary of the method: (§1)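 Agonist-evoked contractions were recorded and concentration–response curves built. EC50 is the concentration giving 50% of that tissue's own maximum, reported as −log EC50 (M).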
row,Structure (SMILES),FE
1,C[C@@H]1OCC2(CN3CCC2CC3)O1 (stereo in doubt; 1B2) [listing 1 of 2 here],0.7
2,C[C@H]1OCC2(CN3CCC2CC3)O1 (stereo in doubt; 1B1),0.8
3,C[N+](C)(C)CCOC(N)=O.[Cl-] [CARBACHOL],1
4,CC1OCC2(CN3CCC2CC3)O1 (centres undefined) [listing 1 of 2 here],0.8
5,C[C@@H]1OCC2(CN3CCC2CC3)O1.C[C@H]1OCC2(CN3CCC2CC3)O1 (some centres undefined) [listing 1 of 2 here],0.8

# Species on record: Cavia porcellus
# Assay: Functional efficacy compared to 1 uM muscarine and the maximum response to carbachol in guinea pig isolated atria
# Conditions: not given
row,Structure (SMILES),FE
1,C[C@@H]1OCC2(CN3CCC2CC3)O1 (stereo in doubt; 1B2) [listing 1 of 2 here],0.2
2,C[C@H]1OCC2(CN3CCC2CC3)O1 (stereo in doubt; 1B1),0.8
3,C[N+](C)(C)CCOC(N)=O.[Cl-] [CARBACHOL],1
4,CC1OCC2(CN3CCC2CC3)O1 (centres undefined) [listing 1 of 2 here],0.8
5,C[C@@H]1OCC2(CN3CCC2CC3)O1.C[C@H]1OCC2(CN3CCC2CC3)O1 (some centres undefined) [listing 1 of 2 here],0.8

# Species on record: Cavia porcellus
# Assay: (§2) Determined for potency (muscarinic agonistic activity) expressed in guinea pig ileum in vitro
# Conditions: read-out: Log EC50 (converted)
row,Structure (SMILES),EC50
1,C[C@@H]1OCC2(CN3CCC2CC3)O1 (stereo in doubt; 1B2) [listing 1 of 2 here],20 µM
2,C[C@H]1OCC2(CN3CCC2CC3)O1 (stereo in doubt; 1B1),2.19 µM
3,C[N+](C)(C)CCOC(N)=O.[Cl-] [CARBACHOL],0.102 µM
4,C[C@@H]1OCC2(CN3CCC2CC3)O1.C[C@H]1OCC2(CN3CCC2CC3)O1 (some centres undefined) [listing 1 of 2 here],3.31 µM

# Species on record: Cavia porcellus
# Assay: (§3) Determined for potency (muscarinic agonistic activity) expressed in guinea pig isolated atria in vitro
# Conditions: read-out: Log EC50 (converted)
row,Structure (SMILES),EC50
1,C[C@@H]1OCC2(CN3CCC2CC3)O1 (stereo in doubt; 1B2) [listing 1 of 2 here],100 µM
2,C[C@H]1OCC2(CN3CCC2CC3)O1 (stereo in doubt; 1B1),14.8 µM
3,C[N+](C)(C)CCOC(N)=O.[Cl-] [CARBACHOL],0.209 µM
4,C[C@@H]1OCC2(CN3CCC2CC3)O1.C[C@H]1OCC2(CN3CCC2CC3)O1 (some centres undefined) [listing 1 of 2 here],21.9 µM

# Species on record: Rattus norvegicus
# Assay: Determined for Functional efficacy compared to 1 uM muscarine in superior cervical ganglion
# Conditions: not given
# Summary of the method: (§4)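 Potentials were recorded by grease-gap between the ganglion body and the internal carotid nerve. Semicumulative concentration–response curves used 1-min agonist superfusions every 10 min. Potency is given as −log EC50 (M). Efficacy is the ratio to the maximum response to 1 µM (±)-muscarine chloride.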
row,Structure (SMILES),FE
1,C[C@@H]1OCC2(CN3CCC2CC3)O1 (stereo in doubt; 1B2) [listing 1 of 2 here],0.7
2,C[C@@H]1O[C@H](C[N+](C)(C)C)C[C@H]1O [MUSCARINE],1.1
3,C[C@H]1OCC2(CN3CCC2CC3)O1 (stereo in doubt; 1B1),0.8
4,CC1OCC2(CN3CCC2CC3)O1 (centres undefined) [listing 1 of 2 here],0.7
5,C[C@@H]1OCC2(CN3CCC2CC3)O1.C[C@H]1OCC2(CN3CCC2CC3)O1 (some centres undefined) [listing 1 of 2 here],0.7

# Species on record: Rattus norvegicus
# Assay: (§5) Determined for potency (muscarinic agonistic activity) expressed in superior cervical ganglion in vitro
# Format: functional
# Conditions: not given
# Summary of the method: as §4
row,Structure (SMILES),Log EC50
1,C[C@@H]1OCC2(CN3CCC2CC3)O1 (stereo in doubt; 1B2) [listing 1 of 2 here],-4.56
2,"CC1OCC2(CN3CCC2CC3)O1 (single isomer, unassigned) [listing 1 of 2 here]",< -4
3,C[C@H]1OCC2(CN3CCC2CC3)O1 (stereo in doubt; 1B1),-5.25
4,C[C@@H]1OCC2(CN3CCC2CC3)O1 (stereo in doubt; 1A1) [listing 1 of 2 here],< -4

# Same assay, conditions: Rattus norvegicus, Superior cervical ganglion
row,Structure (SMILES),EC50
1,C[C@@H]1O[C@H](C[N+](C)(C)C)C[C@H]1O [MUSCARINE],0.17 µM
2,C[C@@H]1OCC2(CN3CCC2CC3)O1.C[C@H]1OCC2(CN3CCC2CC3)O1 (some centres undefined) [listing 1 of 2 here],5.75 µM

# Species on record: Cavia porcellus
# Assay: as §3
# Format: functional
# Conditions: not given
row,Structure (SMILES),EC50
1,CC1OCC2(CN3CCC2CC3)O1 (centres undefined) [listing 1 of 2 here],83.2 µM

# System: not listed separately
# Assay: as §5
# Format: functional, tissue-based, Rattus norvegicus
# Conditions: not given
# Summary of the method: as §4
row,Structure (SMILES),Log EC50
1,CC1OCC2(CN3CCC2CC3)O1 (centres undefined) [listing 1 of 2 here],-4.83

# Species on record: Cavia porcellus
# Assay: as §2
# Format: functional
# Conditions: not given
# Summary of the method: as §1
row,Structure (SMILES),EC50
1,"CC1OCC2(CN3CCC2CC3)O1 (single isomer, unassigned) [listing 1 of 2 here]",> 316 µM
2,CC1OCC2(CN3CCC2CC3)O1 (centres undefined) [listing 1 of 2 here],6.31 µM

# Target: T1, Muscarinic acetylcholine receptor M2 (Rattus norvegicus) (UniProt P10980)
# T1 sequence (whole entry): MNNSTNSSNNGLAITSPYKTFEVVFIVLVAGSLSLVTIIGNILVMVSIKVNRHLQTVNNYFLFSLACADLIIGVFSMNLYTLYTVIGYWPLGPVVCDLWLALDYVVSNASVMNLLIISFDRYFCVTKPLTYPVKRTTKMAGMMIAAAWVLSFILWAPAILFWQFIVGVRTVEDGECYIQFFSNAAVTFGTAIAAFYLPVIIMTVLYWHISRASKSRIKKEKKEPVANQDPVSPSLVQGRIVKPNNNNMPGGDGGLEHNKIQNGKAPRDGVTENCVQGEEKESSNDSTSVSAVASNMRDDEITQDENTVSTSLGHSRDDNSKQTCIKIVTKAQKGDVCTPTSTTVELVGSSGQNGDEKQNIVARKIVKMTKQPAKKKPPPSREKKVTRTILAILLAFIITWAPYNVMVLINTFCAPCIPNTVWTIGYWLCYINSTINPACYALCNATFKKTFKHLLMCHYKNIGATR
# Conditions: not given
row,Structure (SMILES),K app
1,CC1OCC2(CN3CCC2CC3)O1 (centres undefined) [listing 2 of 2 here],13 µM

# Target: T2, Muscarinic acetylcholine receptor M1 (Rattus norvegicus) (UniProt P08482)
# T2 sequence (whole entry): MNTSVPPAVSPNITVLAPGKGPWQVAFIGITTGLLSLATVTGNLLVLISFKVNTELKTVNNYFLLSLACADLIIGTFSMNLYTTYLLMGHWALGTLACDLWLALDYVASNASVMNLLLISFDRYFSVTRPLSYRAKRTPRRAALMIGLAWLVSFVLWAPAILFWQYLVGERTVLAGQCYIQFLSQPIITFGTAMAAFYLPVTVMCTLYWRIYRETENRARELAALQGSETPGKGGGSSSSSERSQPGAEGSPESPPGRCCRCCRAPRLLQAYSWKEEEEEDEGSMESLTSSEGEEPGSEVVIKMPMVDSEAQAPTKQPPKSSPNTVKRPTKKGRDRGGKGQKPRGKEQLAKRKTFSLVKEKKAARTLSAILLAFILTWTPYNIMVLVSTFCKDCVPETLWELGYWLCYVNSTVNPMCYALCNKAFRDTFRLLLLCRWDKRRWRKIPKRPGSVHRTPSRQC
# Conditions: not given
row,Structure (SMILES),K app
1,C[C@@H]1OCC2(CN3CCC2CC3)O1 (stereo in doubt; 1B2) [listing 2 of 2 here],4.1 µM
2,"CC1OCC2(CN3CCC2CC3)O1 (single isomer, unassigned) [listing 2 of 2 here]",66 µM
3,C[C@@H]1OCC2(CN3CCC2CC3)O1 (stereo in doubt; 1A1) [listing 2 of 2 here],55 µM
4,C[C@@H]1O[C@H](C[N+](C)(C)C)C[C@H]1O [MUSCARINE],28 µM
5,C[C@H]1OCC2(CN3CCC2CC3)O1 (stereo in doubt; 1B1),2.7 µM
6,C[N+](C)(C)CCOC(N)=O.[Cl-] [CARBACHOL],45 µM
7,C[C@@H]1OCC2(CN3CCC2CC3)O1.C[C@H]1OCC2(CN3CCC2CC3)O1 (some centres undefined) [listing 2 of 2 here],5.9 µM

# Target: T2, Muscarinic acetylcholine receptor M1 (Rattus norvegicus)
# Conditions: not given
# Remark: another data set of the same source
row,Structure (SMILES),K app
1,CC1OCC2(CN3CCC2CC3)O1 (centres undefined) [listing 2 of 2 here],6.8 µM

# Target: T1, Muscarinic acetylcholine receptor M2 (Rattus norvegicus)
# Conditions: not given
# Remark: another data set of the same source
row,Structure (SMILES),K app
1,C[C@@H]1OCC2(CN3CCC2CC3)O1 (stereo in doubt; 1B2) [listing 2 of 2 here],8.5 µM
2,"CC1OCC2(CN3CCC2CC3)O1 (single isomer, unassigned) [listing 2 of 2 here]",92 µM
3,C[C@@H]1OCC2(CN3CCC2CC3)O1 (stereo in doubt; 1A1) [listing 2 of 2 here],64 µM
4,C[C@@H]1O[C@H](C[N+](C)(C)C)C[C@H]1O [MUSCARINE],2.3 µM
5,C[C@H]1OCC2(CN3CCC2CC3)O1 (stereo in doubt; 1B1),2.2 µM
6,C[N+](C)(C)CCOC(N)=O.[Cl-] [CARBACHOL],1.9 µM
7,C[C@@H]1OCC2(CN3CCC2CC3)O1.C[C@H]1OCC2(CN3CCC2CC3)O1 (some centres undefined) [listing 2 of 2 here],8.4 µM
